Reference: publication PMC4269301 (International journal of peptide research and therapeutics, 2014)
Square brackets hold non-standard residues; d marks the D form. Peptide text beside a SMILES is read from it. Nle = CCCC[C@H](N)C(=O)O

What was measured:
[1] = target: T1, GRK5 (Homo sapiens, UniProt P34947); assay: GRK5 phosphorylation of light-activated rhodopsin; format: biochemical; details: for inhibition at 100 µM: read-out: % Inhibition (100 μM) of GRK5 phosphorylation of rhodopsin; for % Inhibition (100 μM) of GRK5 phosphorylation of rhodopsin: 100 μM peptide, 0.5 μM light-activated rhodopsin, 100 μM ATP, 5 min
[2] = target: T2, GRK2 (Homo sapiens, UniProt P25098, S670A); assay: GRK2 phosphorylation of tubulin; format: biochemical
T2 sequence (P25098 1-689 S670A): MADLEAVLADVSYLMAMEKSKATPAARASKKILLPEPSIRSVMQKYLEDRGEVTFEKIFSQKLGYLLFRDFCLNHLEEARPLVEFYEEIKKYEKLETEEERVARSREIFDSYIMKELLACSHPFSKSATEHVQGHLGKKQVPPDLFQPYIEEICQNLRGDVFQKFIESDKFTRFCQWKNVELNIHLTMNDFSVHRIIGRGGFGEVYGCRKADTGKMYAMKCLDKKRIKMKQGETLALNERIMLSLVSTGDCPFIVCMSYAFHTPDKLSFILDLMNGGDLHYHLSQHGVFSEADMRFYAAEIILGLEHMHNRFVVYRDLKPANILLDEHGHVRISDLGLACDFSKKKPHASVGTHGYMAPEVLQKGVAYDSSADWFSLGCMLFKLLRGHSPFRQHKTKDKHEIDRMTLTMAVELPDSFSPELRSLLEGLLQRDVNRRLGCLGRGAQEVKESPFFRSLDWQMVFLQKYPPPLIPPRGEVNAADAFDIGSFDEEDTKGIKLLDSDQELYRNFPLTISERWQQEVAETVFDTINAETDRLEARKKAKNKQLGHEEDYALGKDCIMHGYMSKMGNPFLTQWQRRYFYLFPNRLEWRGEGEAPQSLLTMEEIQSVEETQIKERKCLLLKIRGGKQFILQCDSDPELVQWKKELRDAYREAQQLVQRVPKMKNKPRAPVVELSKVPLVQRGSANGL
Outline: (§1)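 Bovine brain tubulin 500 nM with 100 nM GRK2 (His₆, S670A, Sf9-expressed) or human His₆-GRK5; 20 mM Tris pH 7.5, 1 mM EDTA, 10 mM MgCl₂, 5 μM DTT, 100 μM [γ³²P]ATP; 60 min, 30 °C. 12 % SDS-PAGE; ³²P-tubulin counted from excised bands or by autoradiogram densitometry. Mean ± SEM, ≥4 experiments in duplicate, % of control; one-way ANOVA.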

[3] = target: T1, GRK5; assay: GRK5 phosphorylation of tubulin; format: biochemical
Outline: as §1

[4] = test system: GRK6; assay: GRK6 phosphorylation of light-activated rhodopsin; format: biochemical, human; details: peptides 10, 30 and 100 μM; four or more experiments in duplicate
Outline: (§2)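 Light-activated (475 nm, 30 s) rhodopsin, 0.5 μM, from urea-stripped bovine ROS. Kinase was purified GRK2 (His₆, S670A, Sf9/baculovirus, Ni-IMAC) or N-terminal His₆ full-length human GRK6, at 10–100 nM. Buffer: 20 mM Tris pH 7.5, 10 mM MgCl₂, 1 mM EDTA, 100 μM [γ³²P]ATP; peptides in DMSO (2–4 %). Ran 5 min, then SDS-PAGE and autoradiography. ≥4 experiments in duplicate, % of control.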

[5] = target: T3, GRK7 (Homo sapiens, UniProt Q8WTQ7); assay: GRK7 phosphorylation of light-activated rhodopsin; format: biochemical; details: peptides 10, 30 and 100 μM; four or more experiments in duplicate
T3 sequence (Q8WTQ7 1-553): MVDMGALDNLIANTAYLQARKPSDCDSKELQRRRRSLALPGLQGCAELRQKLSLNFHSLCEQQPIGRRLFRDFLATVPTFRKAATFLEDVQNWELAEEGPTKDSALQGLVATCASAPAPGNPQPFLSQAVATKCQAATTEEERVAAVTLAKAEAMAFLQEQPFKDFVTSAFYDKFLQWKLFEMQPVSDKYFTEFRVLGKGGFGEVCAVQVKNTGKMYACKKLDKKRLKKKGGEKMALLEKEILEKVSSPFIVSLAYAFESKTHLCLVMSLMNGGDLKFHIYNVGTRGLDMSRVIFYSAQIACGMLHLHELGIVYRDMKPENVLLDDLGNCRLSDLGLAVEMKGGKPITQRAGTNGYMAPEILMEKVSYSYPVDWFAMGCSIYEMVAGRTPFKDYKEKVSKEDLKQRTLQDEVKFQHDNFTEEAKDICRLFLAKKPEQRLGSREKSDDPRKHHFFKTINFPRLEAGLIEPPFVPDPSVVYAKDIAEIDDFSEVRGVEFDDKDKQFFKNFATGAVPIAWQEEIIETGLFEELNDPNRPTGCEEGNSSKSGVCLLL
Outline: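 Substrate is urea-stripped bovine rod outer segment rhodopsin (0.5 μM in reaction buffer; 0.5–4 μM per legend), light-activated at 475 nm for 30 s. Peptides are dissolved in DMSO (2–4% final) and quantified by A280. Results are normalised to the no-peptide control as mean ± SEM.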

[6] = target: T2, GRK2; assay: GRK2 phosphorylation of light-activated rhodopsin; format: biochemical; details: peptides 10, 30 and 100 μM; four or more experiments in duplicate
Outline: as §2

[7] = test system: GRK6; details: ref previous study of the α9 peptide (Baameur et al. 2010); cited from earlier work
[8] = target: Human His6-tagged GRK5 (human) (UniProt P34947)
[9] = target: light-activated rhodopsin in urea-stripped bovine rod outer segments (bovine) (UniProt P02699)
light-activated rhodopsin in urea-stripped bovine rod outer segments (bovine), sequence (P02699 whole entry): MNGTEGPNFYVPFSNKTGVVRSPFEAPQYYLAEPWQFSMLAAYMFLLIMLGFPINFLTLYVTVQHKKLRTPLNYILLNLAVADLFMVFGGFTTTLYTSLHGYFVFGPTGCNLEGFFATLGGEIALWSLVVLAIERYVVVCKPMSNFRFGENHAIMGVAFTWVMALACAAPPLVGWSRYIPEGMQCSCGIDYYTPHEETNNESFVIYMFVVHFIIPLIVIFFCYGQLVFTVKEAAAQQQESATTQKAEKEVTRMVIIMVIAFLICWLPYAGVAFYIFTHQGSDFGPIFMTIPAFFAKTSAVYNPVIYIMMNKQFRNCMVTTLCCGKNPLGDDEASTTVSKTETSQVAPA

T1 sequence (P34947 whole entry): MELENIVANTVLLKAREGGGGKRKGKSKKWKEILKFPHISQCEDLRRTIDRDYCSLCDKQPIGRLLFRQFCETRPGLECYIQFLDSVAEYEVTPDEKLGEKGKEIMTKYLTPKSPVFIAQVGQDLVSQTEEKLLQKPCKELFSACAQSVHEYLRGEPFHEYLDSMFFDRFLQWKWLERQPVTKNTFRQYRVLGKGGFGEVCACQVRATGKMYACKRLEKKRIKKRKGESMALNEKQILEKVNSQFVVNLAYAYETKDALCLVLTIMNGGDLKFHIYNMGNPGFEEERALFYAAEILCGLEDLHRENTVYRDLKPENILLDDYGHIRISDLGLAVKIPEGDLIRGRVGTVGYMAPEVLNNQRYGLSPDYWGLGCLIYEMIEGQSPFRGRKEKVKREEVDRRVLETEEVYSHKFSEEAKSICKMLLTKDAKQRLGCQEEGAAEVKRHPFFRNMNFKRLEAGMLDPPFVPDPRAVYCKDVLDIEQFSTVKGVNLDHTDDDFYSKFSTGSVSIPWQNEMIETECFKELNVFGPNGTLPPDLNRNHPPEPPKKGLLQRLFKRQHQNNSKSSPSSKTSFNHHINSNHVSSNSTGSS
Human His6-tagged GRK5 (human), sequence (P34947 whole entry): as above

`CCCC[C@H](NC(=O)[C@H](CO)NC(C)=O)C(=O)N[C@@H](Cc1ccccc1)C(=O)N[C@@H](Cc1ccccc1)C(=O)N[C@@H](CC(=O)O)C(=O)N[C@@H](CCCNC(=N)N)C(=O)N[C@@H](Cc1ccccc1)C(=O)N[C@@H](CC(C)C)C(=O)N[C@@H](CCC(N)=O)C(=O)N[C@@H](Cc1c[nH]c2ccccc12)C(=O)N[C@@H](CCCCN)C(=O)N[C@@H](Cc1c[nH]c2ccccc12)C(=O)N[C@@H](CC(C)C)C(N)=O` [Peptide T2] (Ac-S[Nle]FFDRFLQWKWL-NH2) gave an IC50 [1] of 5.2 ± 2 µM and an inhibition at 100 µM [1] of 98%.

For Ac-PIGRLLFRQFC-NH2 [α3], the “Inhibition of GRK5 phosphorylation of rhodopsin” value ([1]; peptides 10, 30 and 100 μM, four or more experiments in duplicate) was “inhibited”, the IC50 [2] was ~30 µM and the “% inhibition of GRK2 phosphorylation of tubulin” value ([2]; 100 μM peptide, 0.5 μM tubulin, 100 nM GRK2, 60 min, 30 °C) was 60–80%. The IC50 [3] was ~30 µM, the “% inhibition of GRK5 phosphorylation of tubulin” value ([3]; 100 μM peptide, 0.5 μM tubulin, 100 nM GRK5, 60 min, 30 °C) was 60–80% and the “Inhibition of GRK6 phosphorylation of rhodopsin” value [4] was “little activity”. For the same molecule, the “Inhibition of GRK7 phosphorylation of rhodopsin” value [5] was “inhibited” and the “Inhibition of GRK2 phosphorylation of rhodopsin” value [6] was “inhibited”.

For `CCCC[C@H](NC(=O)[C@H](CO)NC(C)=O)C(=O)N[C@@H](Cc1ccccc1)C(=O)N[C@@H](Cc1ccccc1)C(=O)N[C@@H](CC(=O)O)C(=O)N[C@@H](CCCNC(=N)N)C(=O)N[C@@H](Cc1ccccc1)C(=O)N[C@@H](CC(C)C)C(=O)N[C@@H](CCC(N)=O)C(=O)N[C@@H](Cc1c[nH]c2ccccc12)C(=O)N[C@@H](CCCCN)C(=O)N[C@@H](Cc1c[nH]c2ccccc12)C(=O)N[C@@H](CC(C)C)C(=O)N[C@@H](CCC(=O)O)C(=O)N[C@@H](CCCNC(=N)N)C(N)=O` [α9 (164–178)] (Ac-S[Nle]FFDRFLQWKWLER-NH2), the IC50 [1] is listed as 15.9 ± 4.3 µM, the inhibition at 100 µM [1] is listed as 89% and the “Inhibition of GRK6 (previous study)” value [7] is listed as “no inhibition”.

With “Ac-S[Nle]FFDRFLQAKWLER-NH2 [Peptide W173A]” the “% Inhibition (100 μM) of GRK5 phosphorylation of rhodopsin” value (shortened to “% Inhibition (100 μM)”) [1] was ~26%.

In the case of Ac-S[Nle]FFDRFLQWK-NH2 [Peptide T4], the “% Inhibition (100 μM)” value [1] is reported as 72%.

Ac-FFDRFLQWKWLER-NH2 [Peptide T1] showed an IC50 [1] of 23.9 ± 16 µM and an inhibition at 100 µM [1] of 95%.

In the case of “Ac-S[Nle]AFDRFLQWKWLER-NH2 [Peptide F166A]”, the “% Inhibition (100 μM)” value [1] is reported as 42%.

For Ac-PIGRLLFRQFC-NH2 [α3 (61–71) peptide of GRK5], the GRK5 phosphorylation of tubulin: IC50 of inhibition [8] was 30 µM.

Work on Ac-ILENLKDCGLF-NH2 [Gα transducin C-tail peptide TCT (340–350) K341L] yielded a GRK5 phosphorylation of light-activated rhodopsin: IC50 of inhibition [9] of 10 µM.
